Laboratory results reported in ChEMBL document CHEMBL3120133, “Discovery of a potent boronic acid derived inhibitor of the HCV RNA-dependent RNA polymerase” (J Med Chem, 2014).
Activity calls are given as the source filed them. The rule behind the calls is not given here.

Test system: not listed separately
Test: Inhibition of C-terminal 6xHis-tagged Hepatitis C virus genotype 1b BK NS5B Cdelta21 RNA dependent RNA polymerase L47Q/F101Y/[…] mutant after 30 mins in presence of [alpha-33P]
Set-up: species or system Hepatitis C virus (isolate BK)
Settings: not given
Compound CNC(=O)c1c(-c2ccc(F)cc2)oc2cc(N(Cc3ccc(B(O)O)cc3)S(C)(=O)=O)c(C3CC3)cc12 has an IC50 of 32 nM. Compound CNC(=O)c1c(-c2ccc(F)cc2)oc2cc(N(Cc3cccc(B(O)O)c3)S(C)(=O)=O)c(C3CC3)cc12 has an IC50 of 30 nM. In the case of CNC(=O)c1c(-c2ccc(F)cc2)oc2cc(N(Cc3ccccc3)S(C)(=O)=O)c(C3CC3)cc12, the IC50 is reported as 50 nM. Compound CNC(=O)c1c(-c2ccc(F)cc2)oc2cc(N(CC3COB(O)C3)S(C)(=O)=O)c(C3CC3)cc12 (racemic) has an IC50 of 50 nM. CNC(=O)c1c(-c2ccc(F)cc2)oc2cc(N(Cc3ccc(S(=O)(=O)O)cc3)S(C)(=O)=O)c(C3CC3)cc12 showed an IC50 of 16 nM. CNC(=O)c1c(-c2ccc(F)cc2)oc2cc(N(C[C@H]3COB(O)C3)S(C)(=O)=O)c(C3CC3)cc12 gave an IC50 of 50 nM. With CNC(=O)c1c(-c2ccc(F)cc2)oc2cc(N(Cc3ccc(B(O)O)c(F)c3)S(C)(=O)=O)c(C3CC3)cc12 the IC50 was 50 nM.

Test system: Hepatitis C virus (isolate BK)
Test: Inhibition of C-terminal 6xHis-tagged Hepatitis C virus genotype 1b BK NS5B Cdelta21 RNA dependent RNA polymerase L47Q/F101Y/[…] mutant expressed in Escherichia coli BL21(DE3) using radiolabelled CTP/5'-A(8)CG-3' as substrate/template assessed as inhibition of pCpG dimer formation at 0.016 to 10 uM
Settings: not given
For CNC(=O)c1c(-c2ccc(F)cc2)oc2cc(N(Cc3ccc(B(O)O)c(F)c3)S(C)(=O)=O)c(C3CC3)cc12, the inhibition was “Active”.

Molecular target: RNA-directed RNA polymerase (Hepacivirus hominis, UniProt O39930, C316N)
Sequence (O39930 entry or part of it C316N): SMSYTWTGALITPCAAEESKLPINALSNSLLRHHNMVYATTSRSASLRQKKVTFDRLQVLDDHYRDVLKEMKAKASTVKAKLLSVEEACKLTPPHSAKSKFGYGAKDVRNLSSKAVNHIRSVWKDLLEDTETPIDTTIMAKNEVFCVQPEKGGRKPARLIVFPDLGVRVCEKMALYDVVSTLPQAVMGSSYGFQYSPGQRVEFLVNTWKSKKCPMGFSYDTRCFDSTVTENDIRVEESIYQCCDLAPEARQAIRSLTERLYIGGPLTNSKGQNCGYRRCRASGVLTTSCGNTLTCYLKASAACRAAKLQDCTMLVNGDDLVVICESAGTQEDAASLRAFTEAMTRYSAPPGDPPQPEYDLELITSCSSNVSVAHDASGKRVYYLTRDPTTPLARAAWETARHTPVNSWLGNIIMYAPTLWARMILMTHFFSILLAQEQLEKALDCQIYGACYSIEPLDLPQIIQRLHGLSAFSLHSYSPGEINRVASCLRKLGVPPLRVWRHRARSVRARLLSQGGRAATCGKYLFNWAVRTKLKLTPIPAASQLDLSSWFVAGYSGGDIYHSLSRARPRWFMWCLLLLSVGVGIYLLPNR
Test: Inhibition of Hepatitis C virus genotype 1b NS5B Cdelta21 RNA dependent RNA polymerase 316N mutant using biotinylated polyC:oligoG/[alpha-P33]-GTP as template/substrate preincubated for 15 mins followed by template/substrate addition by scintillation proximity assay
Set-up: species or system Hepatitis C virus subtype 1b
Settings: not given
Method in brief: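 Isolated NS5B at 30 nM was preincubated with inhibitor for 15 min before reaction start. The IC50 was determined from the polymerase assay.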
In the case of CNC(=O)c1c(-c2ccc(F)cc2)oc2cc(N(Cc3ccc(B(O)O)c(F)c3)S(C)(=O)=O)c(C3CC3)cc12, the IC50 is reported as 130 nM.

Test system: RNA-directed RNA polymerase (Hepacivirus hominis), O39930 [C316N]
Sequence (O39930 entry or part of it C316N): as above
Test: Binding affinity to Hepatitis C virus genotype 1b NS5B Cdelta21 RNA dependent RNA polymerase 316N mutant assessed as dissociation half life at 0.6 uM by LC-MS/MS analysis
Settings: Hepatitis C virus subtype 1b
Method in brief: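 NS5B∆21 GT1b 316N (10 uM) saturated with 12uM inhibitor to pre-form the complex, then diluted 20-fold into 10 uM of the competing Palm II inhibitor to block rebinding. Bound compound was separated from free by rapid size-exclusion filtration over time, and both inhibitors were quantified by LC-MS. Off-rates were fitted to a single or two-phase exponential to give t1/2.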
With CNC(=O)c1c(-c2ccc(F)cc2)oc2cc(N(Cc3ccc(B(O)O)c(F)c3)S(C)(=O)=O)c(C3CC3)cc12 the T1/2 was 4.3 h.

Test system: Hepatitis C virus
Test: Antiviral activity against wild type Hepatitis C virus genotype 1b harboring S365T mutant infected in human HuH7 cells assessed as inhibition of viral replication after 72 hrs by Bright-glo luciferase reporter gene assay
Assay type: functional, organism-based, Hepacivirus hominis
Settings: Huh-7, 72 h
CNC(=O)c1c(-c2ccc(F)cc2)oc2cc(N(Cc3ccc(B(O)O)c(F)c3)S(C)(=O)=O)c(C3CC3)cc12 showed an EC50 of 4.2 nM.

Test system: Hepatitis C virus
Test: Antiviral activity against wild type Hepatitis C virus genotype 1a infected in human HuH7 cells assessed as inhibition of viral replication after 48 hrs by luciferase reporter gene assay
Assay type: functional, organism-based, Hepacivirus hominis
Settings: subtype 1a, Huh-7, 48 h
Method in brief: (§1)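 Replicon-based readout (stable and transient replicon formats) in place of virus infection, with compound present for 2 days before EC50 determination.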
With CNC(=O)c1c(-c2ccc(F)cc2)oc2cc(N(Cc3ccc(B(O)O)cc3)S(C)(=O)=O)c(C3CC3)cc12 the EC50 was 2.7 nM. In the case of CNC(=O)c1c(-c2ccc(F)cc2)oc2cc(N(Cc3cccc(B(O)O)c3)S(C)(=O)=O)c(C3CC3)cc12, the EC50 is reported as 8.8 nM. For CNC(=O)c1c(-c2ccc(F)cc2)oc2cc(N(Cc3ccccc3)S(C)(=O)=O)c(C3CC3)cc12, the EC50 was 58 nM. Work on CNC(=O)c1c(-c2ccc(F)cc2)oc2cc(N(CC3COB(O)C3)S(C)(=O)=O)c(C3CC3)cc12 (racemic) yielded an EC50 of 2.9 nM. For CNC(=O)c1c(-c2ccc(F)cc2)oc2cc(N(Cc3ccc(S(=O)(=O)O)cc3)S(C)(=O)=O)c(C3CC3)cc12, the EC50 was greater than 5000 nM. Compound CNC(=O)c1c(-c2ccc(F)cc2)oc2cc(N(C[C@H]3COB(O)C3)S(C)(=O)=O)c(C3CC3)cc12 has an EC50 of 5.3 nM. CNC(=O)c1c(-c2ccc(F)cc2)oc2cc(N(Cc3ccc(B(O)O)c(F)c3)S(C)(=O)=O)c(C3CC3)cc12 showed an EC50 of 3 nM.

Test system: Huh-7
Test: Cytotoxicity in human HuH7 cells assessed as cell viability after 72 hrs by CellTitre-glo luminescence assay
Assay type: cell-based
Settings: huh-7, 72 h
For CNC(=O)c1c(-c2ccc(F)cc2)oc2cc(N(CC3COB(O)C3)S(C)(=O)=O)c(C3CC3)cc12 (racemic), the Activity was “Non-toxic”. In the case of CNC(=O)c1c(-c2ccc(F)cc2)oc2cc(N(C[C@H]3COB(O)C3)S(C)(=O)=O)c(C3CC3)cc12, the Activity is reported as “Non-toxic”.

Test system: Hepatitis C virus
Test: Antiviral activity against wild type Hepatitis C virus genotype 1b harboring C316N mutant infected in human HuH7 cells assessed as inhibition of viral replication after 48 hrs by luciferase reporter gene assay
Assay type: functional, organism-based, Hepacivirus hominis
Settings: Huh-7, 48 h
With CNC(=O)c1c(-c2ccc(F)cc2)oc2cc(N(Cc3ccc(B(O)O)cc3)S(C)(=O)=O)c(C3CC3)cc12 the EC50 was 13 nM. Work on CNC(=O)c1c(-c2ccc(F)cc2)oc2cc(N(Cc3cccc(B(O)O)c3)S(C)(=O)=O)c(C3CC3)cc12 yielded an EC50 of 120 nM. Work on CNC(=O)c1c(-c2ccc(F)cc2)oc2cc(N(Cc3ccccc3)S(C)(=O)=O)c(C3CC3)cc12 yielded an EC50 of 440 nM. Compound CNC(=O)c1c(-c2ccc(F)cc2)oc2cc(N(CC3COB(O)C3)S(C)(=O)=O)c(C3CC3)cc12 (racemic) has an EC50 of 7.6 nM. CNC(=O)c1c(-c2ccc(F)cc2)oc2cc(N(Cc3ccc(S(=O)(=O)O)cc3)S(C)(=O)=O)c(C3CC3)cc12 gave an EC50 greater than 5000 nM. CNC(=O)c1c(-c2ccc(F)cc2)oc2cc(N(C[C@H]3COB(O)C3)S(C)(=O)=O)c(C3CC3)cc12 showed an EC50 of 11 nM. Compound CNC(=O)c1c(-c2ccc(F)cc2)oc2cc(N(Cc3ccc(B(O)O)c(F)c3)S(C)(=O)=O)c(C3CC3)cc12 has an EC50 of 1.9 nM.

Test system: not listed separately
Test: Stability of the compound
Assay type: physicochemical
Settings: not given
In the case of CNC(=O)c1c(-c2ccc(F)cc2)oc2cc(N(CC3COB(O)C3)S(C)(=O)=O)c(C3CC3)cc12 (racemic), the Stability is reported as “Stable”. In the case of CNC(=O)c1c(-c2ccc(F)cc2)oc2cc(N(C[C@H]3COB(O)C3)S(C)(=O)=O)c(C3CC3)cc12, the Stability is reported as “Stable”.

Test system: not listed separately
Test: Bioavailability in Sprague-Dawley rat at 1 mg/kg, iv and 5 mg/kg, po
Assay type: ADME, organism-based
Settings: in vivo
Work on CNC(=O)c1c(-c2ccc(F)cc2)oc2cc(N(Cc3ccc(B(O)O)cc3)S(C)(=O)=O)c(C3CC3)cc12 yielded a bioavailability of less than 3%.

Test system: Hepatitis C virus
Test: Antiviral activity against wild type Hepatitis C virus genotype 1b harboring C316Y mutant infected in human HuH7 cells assessed as inhibition of viral replication after 72 hrs by Bright-glo luciferase reporter gene assay
Assay type: functional, organism-based, Hepacivirus hominis
Settings: Huh-7, 72 h
CNC(=O)c1c(-c2ccc(F)cc2)oc2cc(N(Cc3ccc(B(O)O)c(F)c3)S(C)(=O)=O)c(C3CC3)cc12 gave an EC50 of 1.4 nM.

Test system: Hepatitis C virus
Test: Antiviral activity against wild type Hepatitis C virus genotype 1a harboring C316Y mutant infected in human HuH7 cells assessed as inhibition of viral replication after 48 hrs by luciferase reporter gene assay
Assay type: functional, organism-based, Hepacivirus hominis
Settings: subtype 1a, Huh-7, 48 h
Work on CNC(=O)c1c(-c2ccc(F)cc2)oc2cc(N(Cc3ccc(B(O)O)cc3)S(C)(=O)=O)c(C3CC3)cc12 yielded an EC50 of 120 nM. Compound CNC(=O)c1c(-c2ccc(F)cc2)oc2cc(N(Cc3ccc(B(O)O)c(F)c3)S(C)(=O)=O)c(C3CC3)cc12 has an EC50 of 3.2 nM.

Test system: Hepatitis C virus
Test: Antiviral activity against wild type Hepatitis C virus genotype 1b harboring C316F mutant infected in human HuH7 cells assessed as inhibition of viral replication after 72 hrs by Bright-glo luciferase reporter gene assay
Assay type: functional, organism-based, Hepacivirus hominis
Settings: Huh-7, 72 h
In the case of CNC(=O)c1c(-c2ccc(F)cc2)oc2cc(N(Cc3ccc(B(O)O)c(F)c3)S(C)(=O)=O)c(C3CC3)cc12, the EC50 is reported as 3.8 nM.

Test system: Hepatitis C virus
Test: Antiviral activity against wild type Hepatitis C virus genotype 1b infected in human HuH7 cells assessed as inhibition of viral replication after 48 hrs by luciferase reporter gene assay
Assay type: functional, organism-based, Hepacivirus hominis
Settings: Huh-7, 48 h
Method in brief: as §1
CNC(=O)c1c(-c2ccc(F)cc2)oc2cc(N(Cc3ccc(B(O)O)cc3)S(C)(=O)=O)c(C3CC3)cc12 showed an EC50 of 2.6 nM. CNC(=O)c1c(-c2ccc(F)cc2)oc2cc(N(Cc3cccc(B(O)O)c3)S(C)(=O)=O)c(C3CC3)cc12 gave an EC50 of 6.9 nM. With CNC(=O)c1c(-c2ccc(F)cc2)oc2cc(N(Cc3ccccc3)S(C)(=O)=O)c(C3CC3)cc12 the EC50 was 18 nM. In the case of CNC(=O)c1c(-c2ccc(F)cc2)oc2cc(N(CC3COB(O)C3)S(C)(=O)=O)c(C3CC3)cc12 (racemic), the EC50 is reported as 2.8 nM. CNC(=O)c1c(-c2ccc(F)cc2)oc2cc(N(Cc3ccc(S(=O)(=O)O)cc3)S(C)(=O)=O)c(C3CC3)cc12 showed an EC50 of 1800 nM. Compound CNC(=O)c1c(-c2ccc(F)cc2)oc2cc(N(C[C@H]3COB(O)C3)S(C)(=O)=O)c(C3CC3)cc12 has an EC50 of 2.9 nM. Compound CNC(=O)c1c(-c2ccc(F)cc2)oc2cc(N(Cc3ccc(B(O)O)c(F)c3)S(C)(=O)=O)c(C3CC3)cc12 has an EC50 of 1.7 nM.

Test system: not listed separately
Test: Clearance in Sprague-Dawley rat at 1 mg/kg, iv and 5 mg/kg, po
Assay type: ADME, organism-based
Settings: in vivo
Compound CNC(=O)c1c(-c2ccc(F)cc2)oc2cc(N(Cc3ccc(B(O)O)cc3)S(C)(=O)=O)c(C3CC3)cc12 has a clearance of 36 mL/min/kg. CNC(=O)c1c(-c2ccc(F)cc2)oc2cc(N(C[C@H]3COB(O)C3)S(C)(=O)=O)c(C3CC3)cc12 showed a clearance of 32 mL/min/kg.
